{"source": "ChEMBL document CHEMBL1165950", "about": "“Design and synthesis of new potent anticancer pyrazoles with high FLT3 kinase inhibitory selectivity” (Bioorg Med Chem, 2010)", "assay_type_in_all_cases": "functional", "key": {"U-251": {"tested_on": "U-251", "assay": "Cytotoxicity against human U251 cells assessed as cell growth at 10 uM after 48 hrs by sulforhodamine B assay", "conditions": "U-251, 48 h, read-out: Activity"}, "HCC 2998": {"tested_on": "HCC 2998", "assay": "Cytotoxicity against human HCC2998 cells assessed as cell growth at 10 uM", "conditions": "read-out: Activity", "procedure,_shortened": "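Single-dose NCI-60 screen at 10 µM. Cells were grown in RPMI 1640 with 5% FBS and 2 mM L-glutamine, then treated for 48 h at 37 °C. Protein was measured by SRB staining with absorbance at 515 nm. Percentage growth was recorded, and inhibition percentage was calculated as 100 minus growth percentage.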"}, "UACC-257": {"tested_on": "UACC-257", "assay": "Cytotoxicity against human UACC257 cells assessed as cell growth at 0.01 uM after 48 hrs by sulforhodamine B assay", "conditions": "UACC-257, 48 h, read-out: Activity"}, "Malme-3M": {"tested_on": "Malme-3M", "assay": "Cytotoxicity against human MALME-3M cells assessed as cell growth at 0.01 uM after 48 hrs by sulforhodamine B assay", "conditions": "read-out: Activity"}, "TK-10 [1]": {"tested_on": "TK-10", "assay": "Cytotoxicity against human TK10 cells assessed as cell growth at 0.01 uM after 48 hrs by sulforhodamine B assay", "conditions": "TK-10, 48 h, read-out: Activity"}, "OVCAR-3": {"tested_on": "OVCAR-3", "assay": "Cytotoxicity against human OVCAR-3 cells assessed as cell growth at 0.001 uM after 48 hrs by sulforhodamine B assay", "conditions": "OVCAR-3, 48 h, read-out: Activity"}, "NCI-H23 [2]": {"tested_on": "NCI-H23", "assay": "Cytotoxicity against human NCI-H23 cells assessed as cell growth at 10 uM after 48 hrs by sulforhodamine B assay", "conditions": "NCI-H23, 48 h, read-out: Activity"}, "TK-10 [3]": {"tested_on": "TK-10", "assay": "Cytotoxicity against human TK10 cells assessed as cell growth at 100 nM after 48 hrs by sulforhodamine B assay", "conditions": "TK-10, 48 h, read-out: Activity"}, "HL-60(TB)": {"tested_on": "HL-60(TB)", "assay": "Cytotoxicity against human HL-60(TB) cells assessed as cell growth at 0.01 uM after 48 hrs by sulforhodamine B assay", "conditions": "HL-60, 48 h, read-out: Activity", "procedure,_shortened": "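NCI 60-cell panel. Cells are grown in RPMI 1640 with 5% FBS and 2 mM L-glutamine, seeded at 5000–40,000 cells/well according to doubling time, and preincubated 24 h. Time-zero plates are TCA-fixed. Compound from DMSO stock is given at five 10-fold or 1/2-log concentrations for 48 h at 37 °C, 5% CO2. Suspension cells are fixed with 80% TCA (final 16%) and SRB-stained, with absorbance at 515 nm. Percent growth is derived from Tz, control and test readings.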"}, "UO-31": {"tested_on": "UO-31", "assay": "Cytotoxicity against human UO31 cells assessed as cell growth at 0.01 uM after 48 hrs by sulforhodamine B assay", "conditions": "UO-31, 48 h, read-out: Activity"}, "NCI-H23 [4]": {"tested_on": "NCI-H23", "assay": "Cytotoxicity against human NCI-H23 cells assessed as cell growth at 100 nM after 48 hrs by sulforhodamine B assay", "conditions": "NCI-H23, 48 h, read-out: Activity"}, "SF-268": {"tested_on": "SF-268", "assay": "Cytotoxicity against human SF268 cells assessed as cell growth at 10 uM after 48 hrs by sulforhodamine B assay", "conditions": "SF-268, 48 h, read-out: Activity"}, "OVCAR-4": {"tested_on": "OVCAR-4", "assay": "Cytotoxicity against human OVCAR4 cells assessed as cell growth at 10 uM after 48 hrs by sulforhodamine B assay", "conditions": "OVCAR-4, 48 h, read-out: Activity"}, "NCI-H23 [5]": {"tested_on": "NCI-H23", "assay": "Cytotoxicity against human NCI-H23 cells assessed as cell growth at 0.001 uM after 48 hrs by sulforhodamine B assay", "conditions": "NCI-H23, 48 h, read-out: Activity"}, "MDA-MB-435": {"tested_on": "MDA-MB-435", "assay": "Cytotoxicity against human MDA-MB-435 cells assessed as cell growth at 1 uM after 48 hrs by sulforhodamine B assay", "conditions": "MDA-MB-435, 48 h, read-out: Activity"}, "SF-539": {"tested_on": "SF-539", "assay": "Cytotoxicity against human SF539 cells assessed as cell growth at 10 uM", "conditions": "read-out: Activity", "procedure,_shortened": "(§1)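 NCI-60 screen: cells grown in RPMI 1640 with 5% FBS and 2 mM L-glutamine, plated at 5000–40,000 cells/well according to doubling time, and preincubated 24 h at 37 °C, 5% CO2. The single 10 µM dose (DMSO stock) was added, then incubated 48 h. Cells were TCA-fixed and stained with 0.4% SRB, read at 515 nm, and growth % calculated against time-zero and control plates.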"}, "SK-OV-3 [6]": {"tested_on": "SK-OV-3", "assay": "Cytotoxicity against human SKOV3 cells assessed as cell growth at 10 uM", "conditions": "read-out: Activity", "procedure,_shortened": "as §1"}, "A549 [7]": {"tested_on": "A549", "assay": "Cytotoxicity against human A549 cells assessed as cell growth at 1 uM after 48 hrs by sulforhodamine B assay", "conditions": "A549, 48 h, read-out: Activity", "procedure,_shortened": "(§2)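 NCI-60 five-dose screen. Cells were grown in RPMI 1640 with 5% FBS and 2 mM L-glutamine, plated at 5000–40,000 cells/well and preincubated for 24 h. Time-zero plates were TCA-fixed. DMSO-solubilized drug was added at five concentrations (10-fold or ½-log serial dilutions) for 48 h at 37 °C, 5% CO2. Cells were TCA-fixed, stained with 0.4% SRB and read at 515 nm. Percent growth used time-zero, control and test absorbances.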"}, "PC-3 [8]": {"tested_on": "PC-3", "assay": "Cytotoxicity against human PC3 cells assessed as cell growth at 1 uM after 48 hrs by sulforhodamine B assay", "conditions": "PC-3, 48 h, read-out: Activity"}, "PC-3 [9]": {"tested_on": "PC-3", "assay": "Cytotoxicity against human PC3 cells assessed as cell growth at 10 uM", "conditions": "read-out: Activity", "procedure,_shortened": "as §1"}, "SNB-19": {"tested_on": "SNB-19", "assay": "Cytotoxicity against human SNB19 cells assessed as cell growth at 1 uM after 48 hrs by sulforhodamine B assay", "conditions": "SNB-19, 48 h, read-out: Activity"}, "DU-145": {"tested_on": "DU-145", "assay": "Cytotoxicity against human DU145 cells assessed as cell growth at 100 nM after 48 hrs by sulforhodamine B assay", "conditions": "DU-145, 48 h, read-out: Activity"}, "UACC-62": {"tested_on": "UACC-62", "assay": "Cytotoxicity against human UACC62 cells assessed as cell growth at 0.001 uM after 48 hrs by sulforhodamine B assay", "conditions": "UACC-62, 48 h, read-out: Activity"}, "OVCAR-5": {"tested_on": "OVCAR-5", "assay": "Cytotoxicity against human OVCAR5 cells assessed as cell growth at 10 uM", "conditions": "read-out: Activity", "procedure,_shortened": "as §1"}, "NCI-H322M": {"tested_on": "NCI-H322M", "assay": "Cytotoxicity against human NCI-H322M cells assessed as cell growth at 100 nM after 48 hrs by sulforhodamine B assay", "conditions": "read-out: Activity"}, "HT-29": {"tested_on": "HT-29", "assay": "Growth inhibition of human HT-29 cells after 48 hrs by sulforhodamine B assay", "conditions": "HT-29, 48 h", "procedure,_shortened": "(§3)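 NCI 60-cell screen, five-dose mode. Cells grown in RPMI 1640 with 5% FBS and 2 mM L-glutamine and plated at 5000-40,000 cells/well according to doubling time. After 24 h preincubation, a Tz plate was TCA-fixed. Five concentrations (10-fold or 1/2 log dilutions) were applied for 48 h at 37 °C. SRB staining read at 515 nm. IC50 taken from [(Ti-Tz)/(C-Tz)]×100 = 50.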"}, "SK-OV-3 [10]": {"tested_on": "SK-OV-3", "assay": "Cytotoxicity against human SKOV3 cells assessed as cell growth at 0.001 uM after 48 hrs by sulforhodamine B assay", "conditions": "SK-OV-3, 48 h, read-out: Activity"}, "A549 [11]": {"tested_on": "A549", "assay": "Cytotoxicity against human A549 cells assessed as cell growth at 0.01 uM after 48 hrs by sulforhodamine B assay", "conditions": "A549, 48 h, read-out: Activity", "procedure,_shortened": "as §2"}, "HCT-116": {"tested_on": "HCT-116", "assay": "Growth inhibition of human HCT116 cells after 48 hrs by sulforhodamine B assay", "conditions": "HCT-116, 48 h", "procedure,_shortened": "as §3"}, "[12]": {"conditions": "read-out: LC50 (the source's name)"}}, "data": [{"smiles": "COc1cc(C)cc(-c2nn(CC#N)cc2-c2ccc(-c3cccc(C(C)=O)c3)nc2)c1", "values": [{"measurement": "growth at 10 µM", "setting": "U-251", "result": -37, "unit": "%"}, {"measurement": "growth at 10 µM", "setting": "HCC 2998", "result": 28.6, "unit": "%"}, {"measurement": "growth at 0.01 µM", "setting": "UACC-257", "result": 85, "unit": "%"}, {"measurement": "growth at 0.01 µM", "setting": "Malme-3M", "result": 85, "unit": "%"}, {"measurement": "growth at 0.01 µM", "setting": "TK-10 [1]", "result": 100, "unit": "%"}, {"measurement": "growth at 0.001 µM", "setting": "OVCAR-3", "result": 102, "unit": "%"}, {"measurement": "growth at 10 µM", "setting": "NCI-H23 [2]", "result": -1, "unit": "%"}, {"measurement": "growth at 0.1 µM", "setting": "TK-10 [3]", "result": 101, "unit": "%"}, {"measurement": "growth at 0.01 µM", "setting": "HL-60(TB)", "result": 91, "unit": "%"}, {"measurement": "growth at 0.01 µM", "setting": "UO-31", "result": 86, "unit": "%"}, {"measurement": "growth at 0.1 µM", "setting": "NCI-H23 [4]", "result": 88, "unit": "%"}, {"measurement": "growth at 10 µM", "setting": "SF-268", "result": -2, "unit": "%"}, {"measurement": "growth at 10 µM", "setting": "OVCAR-4", "result": 10, "unit": "%"}, {"measurement": "growth at 0.001 µM", "setting": "NCI-H23 [5]", "result": 94, "unit": "%"}, {"measurement": "growth at 1 µM", "setting": "MDA-MB-435", "result": -44, "unit": "%"}, {"measurement": "growth at 10 µM", "setting": "SF-539", "result": 5.94, "unit": "%"}, {"measurement": "growth at 10 µM", "setting": "SK-OV-3 [6]", "result": 10.1, "unit": "%"}, {"measurement": "growth at 1 µM", "setting": "A549 [7]", "result": 21, "unit": "%"}, {"measurement": "growth at 1 µM", "setting": "PC-3 [8]", "result": 20, "unit": "%"}, {"measurement": "growth at 10 µM", "setting": "PC-3 [9]", "result": 31.5, "unit": "%"}, {"measurement": "growth at 1 µM", "setting": "SNB-19", "result": 39, "unit": "%"}, {"measurement": "growth at 0.1 µM", "setting": "DU-145", "result": 87, "unit": "%"}, {"measurement": "growth at 0.001 µM", "setting": "UACC-62", "result": 94, "unit": "%"}, {"measurement": "growth at 10 µM", "setting": "OVCAR-5", "result": 91.3, "unit": "%"}, {"measurement": "growth at 0.1 µM", "setting": "NCI-H322M", "result": 95, "unit": "%"}, {"measurement": "GI50", "setting": "HT-29", "result": 3.28, "unit": "µM"}, {"measurement": "TGI", "setting": "HT-29", "result": 18.7, "unit": "µM"}, {"measurement": "CC50", "setting": "HT-29; [12]", "result": "> 100", "unit": "µM"}, {"measurement": "growth at 0.001 µM", "setting": "SK-OV-3 [10]", "result": 86, "unit": "%"}, {"measurement": "growth at 0.01 µM", "setting": "A549 [11]", "result": 87, "unit": "%"}, {"measurement": "GI50", "setting": "HCT-116", "result": 2.33, "unit": "µM"}, {"measurement": "TGI", "setting": "HCT-116", "result": 10.6, "unit": "µM"}, {"measurement": "CC50", "setting": "HCT-116; [12]", "result": 87.4, "unit": "µM"}]}]}
